Source: publication PMC6214802 (Molecular microbiology, 2018)
Where two headings read alike, the source gives them in different places.

Columns and labels:
VcAer2/BT3388 cells = experiment: Behavioral assay; format: cell-based, E. coli; settings: full-length VcAer2; 200 µM or 1 mM IPTG; with or without 25 µg ml^−1 ALA
Method in brief: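 Full-length receptor expressed in chemoreceptorless E. coli BT3388 grown at 30 °C in tryptone broth with 0.5 µg ml−1 thiamine (± 25 µg ml−1 ALA). Induced at OD600 0.2–0.25 for 2 h with 200 µM or 1 mM IPTG. Gas perfusion chamber toggled between air (20.9% O2) and N2. For CO, 30 s N2 then 10 s CO (>99%). Percent tumbling scored for all motile cells per field at 800×. Repeated ≥2 times on ≥2 occasions.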

VcAer2 PAS2 [165–282] = experiment: O2 and CO titrations of purified PAS2 peptide; format: binding, Vibrio cholerae; settings: read-out: Kd(CO); PAS2 [165–282] peptide
Method in brief: (§1)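 PAS1 [38–157] or PAS2 [165–282] peptides came from E. coli BT3388 grown in LB Lennox with 0.5 µg ml−1 thiamine and 25 µg ml−1 ALA, induced with 600 µM IPTG and Ni-NTA purified. Heme-bound protein was quantified by pyridine hemochrome assay to standardize PAS-heme concentration. Kd(O2) and Kd(CO) were estimated by linear interpolation between unliganded Fe2+ and Fe2+-O2 or Fe2+-CO spectra. Averaged over 2–8 experiments, rounded to whole numbers.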

[1] = test system: PAS1 [38–157] mutant peptides; experiment: Gas binding to purified PAS1 [38–157] mutant peptides; parameters: species or system Vibrio cholerae
VcAer2 PAS1 [38–157] = experiment: O2 and CO titrations of purified PAS1 peptide; format: binding, Vibrio cholerae; settings: read-out: Kd(CO); PAS1 [38–157] peptide
Method in brief: as §1

[2] = test system: PAS2 [165–282] W276 mutant peptides; experiment: Gas binding to purified PAS2 [165–282] W276 mutant peptides; parameters: species or system Vibrio cholerae; settings: PAS2 peptides containing W276C, L and V
VcAer2 [165–678] = experiment: O2 and CO titrations of purified VcAer2 [165–678]; format: binding, Vibrio cholerae; settings: read-out: Kd(CO)
Method in brief: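 Truncated receptor was expressed in E. coli BT3388 in LB Lennox with 0.5 µg ml−1 thiamine and 25 µg ml−1 ALA, induced with 600 µM IPTG, then Ni-NTA purified. Heme content was assessed on 5 µM purified protein. Kd(O2) and Kd(CO) came from linear interpolation between unliganded Fe2+ and liganded (Fe2+-O2, Fe2+-CO) absorption spectra. Averaged over 2–8 experiments and rounded to whole numbers.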

[3] = molecular target: PaPAS (Pseudomonas aeruginosa Aer2 PAS domain); settings: read-out: Kd(CO), ref Garcia et al., 2017; cited from earlier work
PaAer2/BT3388 cells = settings: PaAer2 in E. coli; ref Watts et al., 2011; cited from earlier work
[4] = molecular target: V. cholerae Aer2 PAS1 [1–164] peptide (V. cholerae O1 JBK 70); experiment: SEC
[5] = molecular target: V. cholerae Aer2 PAS1 [38–157] peptide (V. cholerae O1 JBK 70); experiment: SEC
[6] = molecular target: V. cholerae Aer2 PAS1 [38–157] peptide (V. cholerae O1 JBK 70); experiment: SEC; remark: listed apart in the source
[7] = molecular target: V. cholerae Aer2 PAS2 [165–282] peptide (V. cholerae O1 JBK 70); experiment: SEC
[8] = molecular target: V. cholerae Aer2 PAS2 [165–282] peptide (V. cholerae O1 JBK 70); experiment: SEC; remark: listed apart in the source
[9] = molecular target: V. cholerae Aer2 PAS 1–2 [1–282] peptide (V. cholerae O1 JBK 70); experiment: SEC

With `[C-]#[O+]` [CO, carbon monoxide] the “behavioral response to gas” value (VcAer2/BT3388 cells) was “did not respond”, the Kd (VcAer2 PAS2 [165–282]) was 5 µM and the “CO binding affinity relative to WT” value ([1]; PAS1-W151C, F, G, P, S, T and V) was “WT affinities”. The “CO binding affinity relative to WT” value ([1]; PAS1-W151L) was “WT affinities”, the “CO binding affinity relative to WT” value ([1]; PAS1-Y119L) was “WT O2 and CO affinities” and the CO binding ([1]; PAS1-Y119L/W151L) was “bound heme and CO”. For the same compound, the Kd (VcAer2 PAS1 [38–157]) was 7 µM, the CO binding [2] was “bound CO” and the Kd (VcAer2 [165–678]) was 2000 nM. For the same compound, the Kd [3] was 2000 nM and the “cells tumbling in the presence of gas” value (PaAer2/BT3388 cells) was ~ 98%.
For “V. cholerae Aer2 PAS1 [1–164] peptide (domain or fragment)”, the stoichiometry N [4] was 2.
With “V. cholerae Aer2 PAS1 [38–157] peptide (domain or fragment)” the stoichiometry N [5] was 2 and the stoichiometry N [6] was 2.
With “V. cholerae Aer2 PAS2 [165–282] peptide (domain or fragment)” the stoichiometry N [7] was 2 and the stoichiometry N [8] was 2.
“V. cholerae Aer2 PAS 1–2 [1–282] peptide (domain or fragment)” showed a stoichiometry N [9] of 2.
